Measured values gathered from unrelated publications.
Protocols differ between the studies behind these lines.
Observed: cell growth or viability

CCOP(=O)(OCC)[C@@H]1C[C@H](n2cc(Cn3ccc(=O)[nH]c3=O)nn2)ON1C (racemic)  CC50 (human T-lymphocyte; 72 h): > 250 µM
COc1ccc(CCN2CCC(Nc3nc4ccccc4n3Cc3ccc(F)cc3)CC2)cc1  viability (HepG2; resazurin; 100 µM; 24 h): 2%
CCOP(=O)(OCC)[C@@H]1C[C@@H](n2cc(Cn3cc(C)c(=O)[nH]c3=O)nn2)ON1C (racemic)  CC50 (human T-lymphocyte; 72 h): > 250 µM
COc1cc2c(cc1O)[C@@H](Cc1ccc(O)cc1)[N+](C)(C)CC2  CC50 (Huh-7; MTT): > 318 µM
CC[C@@H](C)[C@H](N)C(=O)N1Cc2ccccc2C1  viability (HEK-293T; ATP luminescence; 60 µM): 73%
CCOP(=O)(OCC)[C@@H]1C[C@@H](n2cc(-c3ccc(F)cc3F)nn2)ON1C (racemic)  CC50 (human T-lymphocyte; 72 h): ≥ 250 µM
NC1CCC(CC2CCC(NC(=O)c3cc4[nH]ccc4cc3Cl)CC2)CC1 (stereo not shown)  viability (HEK-293T; 100 µM; 24 h): < 50%
CCCCCCn1c(-c2cccc(Cl)c2)n[nH]c1=S  viability (HepG2; resazurin; 10 µM; 24 h): 103%
N[C@@H](CC(=O)N1CCN(C(c2ccc(F)cc2)c2ccc(F)cc2)CC1)C(=O)N1Cc2ccccc2C1  viability (HEK-293T; ATP luminescence; 60 µM): 41%
O=C(NCCc1c[nH]c2ccc(F)cc12)c1cc2[nH]ccc2cc1Cl  viability (HEK-293T; 100 µM; 24 h): < 50%
